Reference: ChEMBL document CHEMBL1128310, “Antitumor imidazotetrazines. 32. Synthesis of novel imidazotetrazinones and related bicyclic heterocycles to probe the mode of action of the antitumor drug temozolomide” (J Med Chem, 1995)

Columns and labels:
[1] = Ratio of cytotoxicity against Raji cells to that of GM892 A cells.; type: functional
[2] = test system: Raji; assay: In vitro cytotoxicity against Raji cell line; type: functional, cell-based; conditions: Homo sapiens
[3] = test system: GM892A cell line; assay: (§1) In vitro cytotoxicity against human lymphoblastoid cell (GM892 A); type: functional, cell-based
[4] = test system: TLX-5; assay: In vitro cytotoxicity against mouse TLX5 lymphoma cells; type: functional, cell-based
Method in brief: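 Mouse TLX5 lymphoma cells in exponential growth at 2×10^4 cells/mL in RPMI 1640 with 15% FCS, given drug in DMSO, triplicate wells per concentration, 72 h at 37 °C under 5% CO2. Electronic cell counting; percent of DMSO-control growth plotted and IC50 (μM) calculated.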

[5] = test system: GM892A cell line; assay: as §1; type: functional, cell-based; remark: listed apart in the source
Method in brief: (§2)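 Mer⁻ GM892A cells in RPMI 1640 with 10% FCS and 1% L-glutamine, seeded at 0.8×10^5 cells/mL and exposed to a range of concentrations in DMSO (≤0.5%) for 72 h. At least three populations per concentration; duplicate cell counts after subtracting the seed number. Growth compared with solvent controls and IC50 (μM) derived.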

[6] = Half life for the hydrolysis of compound in buffers at pH 7.4 at 37 degrees Celsius in incubation mixture - d(A)-d(T) (10:!); type: ADME; conditions: buffer with d(A)-d(T) (10:1)
Method in brief: (§3)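 Compound incubated at 37 °C in 0.1 M phosphate or 0.1 M sodium cacodylate buffer (pH 7.4 or 6.5) with homopolymer oligonucleotide or GMP/CMP, as equimolar nucleotide bases or 10-fold molar excess of bases. Loss of parent was followed by HPLC (0.5% acetic acid in water/methanol 70:30) over about three half-lives. Pseudo-first-order k from log peak area versus time; t1/2 = 0.693/mean k.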

[7] = Half life for the hydrolysis of compound in buffers at pH 7.4, at 37 degrees Celsius in incubation mixture - d(A)-d(T) (1:1); type: ADME; conditions: buffer with d(A)-d(T) (1:1); method in brief: as §3
[8] = Half life for the hydrolysis of compound in buffers at pH 6.5, at 37 degrees Celsius in incubation mixture - d(A)-d(T) (10:1); type: ADME; method in brief: as §3
[9] = Mean rate constant for the hydrolysis of compound in buffers at pH 7.4 at 37 degrees Centigrade in incubation mixture - d(A)-d(T) (10:!); type: ADME; conditions: buffer
Method in brief: (§4)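 Compound incubated at 37 °C in 0.1 M phosphate or 0.1 M sodium cacodylate buffer (pH 7.4 or 6.5) with homopolymer oligonucleotide or GMP/CMP, as equimolar nucleotide bases or 10-fold molar excess of bases. Parent peak followed by HPLC for about three half-lives. Pseudo-first-order k from log(peak area) versus time, at least 10 points per run, averaged over replicate runs.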

[10] = Mean rate constant for the hydrolysis of compound in buffers at pH 7.4, at 37 degrees Celsius in incubation mixture - d(G)-d(C) (1:1); type: ADME; conditions: buffer; method in brief: as §4
[11] = Mean rate constant for the hydrolysis of compound in buffers at pH 7.4, at 37 degrees Celsius in incubation mixture - 5'-GMP/5'-CMP (1:1); type: ADME; conditions: buffer; method in brief: as §4
[12] = Half life for the hydrolysis of compound in buffers at pH 7.4, at 37 degrees Centigrade in incubation mixture - 5'-GMP/5'-CMP (1:1); type: ADME; conditions: buffer with 5'-GMP/5'-CMP (1:1); method in brief: as §3
[13] = Half life for the hydrolysis of compound in buffers at pH 7.4, at 37 degrees Celsius in incubation mixture - d(G)-d(C) (1:1); type: ADME; conditions: buffer with d(G)-d(C) (1:1); method in brief: as §3
[14] = Half life for the hydrolysis of compound in buffers at pH 7.4, at 37 degrees Celsius in incubation mixture - d(A)-d(T) (10:1); conditions: buffer with d(A)-d(T) (10:1)
[15] = Mean rate constant for the hydrolysis of compound in buffers at pH 7.4, at 37 degrees Celsius in incubation mixture - d(A)-d(T) (1:1); type: ADME; conditions: buffer; method in brief: as §4
[16] = Half life for the hydrolysis of compound in buffers at pH 6.5, at 37 degrees Celsius in incubation mixture - d(G)-d(C) (10:1); type: ADME; method in brief: as §3
[17] = Mean rate constant for the hydrolysis of compound in buffers at pH 7.4, at 37 degrees Celsius in incubation mixture - d(A)-d(T) (10:1); conditions: buffer
[18] = test system: GM892A cell line; assay: In vitro cytotoxicity against human lymphoblastoid cell line (GM892 A); type: functional, cell-based; method in brief: as §2
[19] = Half life for the hydrolysis of compound in buffers at pH 7.4, at 37 degrees Centigrade in incubation mixture - d(G)-d(C) (10:1); type: ADME; method in brief: as §3
[20] = test system: GM892A cell line; assay: In vitro cytotoxicity against human lymphoblast cell line (GM892 A).; type: functional, cell-based; method in brief: as §2

Structure (SMILES): CN(N=O)C(N)=O.Cl.Cl.Cl
- Ratio [1]: 7.4
- IC50 [2]: 259 µM
- IC50 [3]: 35 µM

Structure (SMILES): Nc1nc(O)cc(-c2ccc(NC(=O)c3ncn4c(=O)n(CCCl)nnc34)cc2)n1
- IC50 [4]: 25 µM

Structure (SMILES): NC(=O)c1cccc2c(=O)n(-c3ccccc3)nnc12
- IC50 [4]: > 500 µM

Structure (SMILES): Cn1nnc2c(C(N)=O)cnn2c1=O
- Ratio [1]: 51
- IC50 [2]: 270 µM
- IC50 [3]: 5.3 µM

Structure (SMILES): CNC(=O)c1nnc2c(O)n(C)nnc1-2
- IC50 [2]: > 500 µM
- IC50 [3]: > 500 µM

Structure (SMILES): Cn1nnc2c(C(N)=O)cccc2c1=O
- IC50 [4]: > 500 µM

Structure (SMILES): NC(=O)c1ccc2c(=O)n(CCCl)nnc2c1
- IC50 [4]: 350 µM

Structure (SMILES): O=C(O)c1ncn2c(=O)n(CCCl)nnc12
- IC50 [4]: 15.8 µM

Structure (SMILES): Cn1nnc2c(C(=O)NCCCN(CCCN)CCCCN)ncn2c1=O
- IC50 [2]: > 500 µM
- IC50 [3]: > 500 µM

Structure (SMILES): NC(=O)c1ccc2c(=O)n(-c3ccccc3)nnc2c1
- IC50 [4]: 140 µM

Structure (SMILES): CCn1nnc2cc(C(N)=O)ccc2c1=O
- IC50 [4]: 108 µM

Structure (SMILES): Cn1nnc2cc(C(N)=O)ccc2c1=O
- IC50 [4]: 380 µM

Structure (SMILES): NC(=O)c1cccc2c(=O)n(CCCl)nnc12
- IC50 [4]: 225 µM

Structure (SMILES): NC(=O)c1ccc(NC(=O)c2ncn3c(=O)n(CCCl)nnc23)cc1
- IC50 [4]: 37 µM

Structure (SMILES): NC(=O)c1ccccc1NC(=O)c1ncn2c(=O)n(CCCl)nnc12
- IC50 [4]: 13 µM

Structure (SMILES): NC(=O)Cn1nnc2c(C(N)=O)cccc2c1=O
- IC50 [4]: > 500 µM

Structure (SMILES): NC(=O)c1cccc2c(O)nnnc12
- IC50 [4]: 400 µM

Structure (SMILES): NC(=O)c1cccc(NC(=O)c2ncn3c(=O)n(CCCl)nnc23)c1
- IC50 [4]: 35 µM

Structure (SMILES): NC(=O)c1ccc(NC(=O)c2ncn3c(=O)n(CCCl)nnc23)c(C(N)=O)c1
- IC50 [4]: 375 µM

Structure (SMILES): CCn1nnc2c(C(N)=O)ncn2c1=O
- Ratio [1]: 2.4
- IC50 [2]: 435 µM
- IC50 [3]: 180 µM

Structure (SMILES): CCn1nnc2c(C(N)=O)cccc2c1=O
- IC50 [4]: 325 µM

Structure (SMILES): O=C(Nc1ccccc1)c1ncn2c(=O)n(CCCl)nnc12
- IC50 [4]: 1.25 µM

Structure (SMILES): CN(C)/N=N/c1[nH]cnc1C(N)=O [DACARBAZINE]
- Ratio [1]: 9
- IC50 [2]: 128 µM
- IC50 [5]: 14 µM

Structure (SMILES): NC(=O)c1ncn2c(=O)n(CCCl)nnc12 [MITOZOLOMIDE]
- half-life [6]: 0.947 h
- half-life [7]: 1.26 h
- Ratio [1]: 8.1
- T1/2 ([8]; buffer): 5.777 h
- half-life ([8]; buffer with d(A)-d(T) (10:1)): 7.45 h
- Mean rate constant [9]: 0.0122 min⁻¹
- Mean rate constant [10]: 0.0094 min⁻¹
- Mean rate constant [11]: 0.00979 min⁻¹
- IC50 [2]: 39 µM
- half-life [12]: 1.18 h
- IC50 [4]: 2.5 µM
- half-life [13]: 1.22 h
- half-life [14]: 1.24 h
- Mean rate constant [15]: 0.00915 min⁻¹
- T1/2 ([16]; buffer): 5.747 h
- half-life ([16]; buffer with d(G)-d(C) (10:1)): 7.5 h
- Mean rate constant [17]: 0.00932 min⁻¹
- IC50 [18]: 4.8 µM
- T1/2 ([19]; buffer): 0.947 h
- half-life ([19]; buffer with d(G)-d(C) (10:1)): 1.27 h

Structure (SMILES): Cn1nnc2c(C(N)=O)ncn2c1=O [TEMOZOLOMIDE]
- Ratio [1]: 23
- IC50 [2]: 175 µM
- IC50 [4]: 5 µM
- IC50 [20]: 7.6 µM
